# Experiments:
# [1] = tested on: MDA-MB-231; assay: Antiproliferative activity against human MDA-MB-231 cells assessed as reduction in cell growth incubated for 72 hrs by MTT assay; type: functional, cell-based; details: MDA-MB-231, 72 h
# [2] = tested on: B16-F10; assay: Antiproliferative activity against mouse B16-F10 cells assessed as reduction in cell growth at 100 uM incubated for 72 hrs by MTT assay relative to control; type: functional
# [3] = tested on: MDA-MB-435; assay: Antiproliferative activity against human MDA-MB-435 cells assessed as reduction in cell growth at 100 uM incubated for 72 hrs by MTT assay relative to control; type: functional
# [4] = tested on: SK-OV-3; assay: Antiproliferative activity against human SK-OV-3 cells assessed as reduction in cell growth incubated for 7 days by trypan blue exclusion assay; type: functional, cell-based; details: SK-OV-3, 168 h
# Procedure, shortened: (§1)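 Ovarian lines grown in RPMI-1640 glutaMAX with 10% FBS, 5% CO2, 37°C. Cells seeded at 20 000 cells/well in 24-well plates and exposed to 0, 1, 10, 20, 30 or 50 μg/mL for 7 days. Viable cells were counted daily by trypan blue exclusion. At least three independent experiments in triplicate; mean ± standard deviation.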
# [5] = tested on: MDA-MB-435; assay: Antiproliferative activity against human MDA-MB-435 cells assessed as reduction in cell growth incubated for 72 hrs by MTT assay; type: functional, cell-based; details: MDA-MB-435, 72 h
# [6] = Toxicity in Swiss mouse assessed as effect on behaviour at 5 to 100 mg/kg, ip observed after 7 days; type: organism-based; details: in vivo, 168 h, dose 5-100 mg/kg, time 7 day
# Procedure, shortened: (§2)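 Male 6-week-old Swiss mice were acclimatized 5-7 days and randomised into seven groups of 3. Six groups got a single i.p. injection at 5, 10, 25, 50, 75 or 100 mg/kg; controls were uninjected. Mice were monitored over the first 24 h, then daily for 7 days, recording mortality and behaviour.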
# [7] = Toxicity in Swiss mouse assessed as death rate at 5 to 100 mg/kg, ip observed after 7 days; type: organism-based; details: in vivo, dose 5-100 mg/kg, time 7 day, read-out: Activity
# Procedure, shortened: (§3)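 Male 6-week-old Swiss mice, acclimatized 5-7 days, randomized into seven groups of 3. Single intraperitoneal injection at 5, 10, 25, 50, 75 or 100 mg/kg; controls housed alike without injection. Mice were monitored over the first 24 h, then daily for 7 days, recording mortality and behaviour.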
# [8] = tested on: A-431; assay: Antiproliferative activity against human A-431 cells assessed as reduction in cell growth at 100 uM incubated for 72 hrs by MTT assay relative to control; type: functional
# [9] = Toxicity in Swiss mouse assessed as effect on body weight at 5 to 100 mg/kg, ip observed after 7 days; type: organism-based; details: in vivo, 168 h, dose 5-100 mg/kg, time 7 day
# [10] = Cytotoxicity against human MET5A cells assessed as effect on cell morphology at 20 ug/ml measured upto 7 days by laser scanning confocal microscopy; type: cell-based; details: 168 h, time <=7 day, dose 20 µg/ml
# Procedure, shortened: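 Healthy mesothelial MeT-5A cells, treated or untreated, were followed over days 1, 3 and 7. Actin cytoskeleton was stained by immunofluorescence (green) and nuclei with DAPI. Morphology was examined by laser scanning confocal microscopy.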
# [11] = tested on: Huh-7; assay: Antiproliferative activity against human HuH-7 cells assessed as reduction in cell growth incubated for 72 hrs by MTT assay; type: functional, cell-based; details: Huh-7, 72 h
# [12] = tested on: MDA-MB-231; assay: Antiproliferative activity against human MDA-MB-231 cells assessed as reduction in cell growth at 100 uM incubated for 72 hrs by MTT assay relative to control; type: functional
# [13] = Toxicity in Swiss mouse assessed as systemic signs at 5 to 100 mg/kg, ip observed after 7 days; type: organism-based; details: in vivo, 168 h, dose 5-100 mg/kg, time 7 day
# [14] = Toxicity in Swiss mouse assessed as effect on food consumption at 5 to 100 mg/kg, ip observed after 7 days; type: organism-based; details: in vivo, 168 h, dose 5-100 mg/kg, time 7 day
# [15] = tested on: SK-OV-3; assay: Antiproliferative activity against human SK-OV-3 cells assessed as reduction in cell growth incubated for 4 days by trypan blue exclusion assay; type: functional, cell-based; details: SK-OV-3, 96 h; procedure, shortened: as §1
# [16] = tested on: IGROV-1; assay: Antiproliferative activity against human IGROV-1 cells assessed as reduction in cell growth incubated for 4 days by trypan blue exclusion assay; type: functional, cell-based; details: IGROV-1, 96 h; procedure, shortened: as §1
# [17] = tested on: SNB-75; assay: Antiproliferative activity against human SNB-75 cells assessed as reduction in cell growth incubated for 72 hrs by MTT assay; type: functional, cell-based; details: SNB-75, 72 h
# [18] = tested on: C6; assay: Antiproliferative activity against rat C6 cells assessed as reduction in cell growth at 100 uM incubated for 72 hrs by MTT assay relative to control; type: functional
# [19] = tested on: B16-F10; assay: Antiproliferative activity against mouse B16-F10 cells assessed as reduction in cell growth incubated for 72 hrs by MTT assay; type: functional, cell-based; details: B16-F10, 72 h
# [20] = Toxicity in Swiss mouse assessed as abnormal appearance at 5 to 100 mg/kg, ip observed after 24 hrs; type: organism-based; details: in vivo, dose 5-100 mg/kg
# [21] = tested on: Huh-7; assay: Antiproliferative activity against human HuH-7 cells assessed as reduction in cell growth at 100 uM incubated for 72 hrs by MTT assay relative to control; type: functional
# [22] = tested on: DU-145; assay: Antiproliferative activity against human DU-145 cells assessed as reduction in cell growth at 100 uM incubated for 72 hrs by MTT assay relative to control; type: functional
# [23] = tested on: SK-OV-3; assay: Antiproliferative activity against human SK-OV-3 cells assessed as reduction in cell growth incubated for 3 days by trypan blue exclusion assay; type: functional, cell-based; details: SK-OV-3, 72 h; procedure, shortened: as §1
# [24] = tested on: DU-145; assay: Antiproliferative activity against human DU-145 cells assessed as reduction in cell growth incubated for 72 hrs by MTT assay; type: functional, cell-based; details: DU-145, 72 h
# [25] = tested on: IGROV-1; assay: Antiproliferative activity against human IGROV-1 cells assessed as reduction in cell growth incubated for 3 days by trypan blue exclusion assay; type: functional, cell-based; details: IGROV-1, 72 h; procedure, shortened: as §1
# [26] = tested on: Caco-2; assay: Antiproliferative activity against human CaCo-2 cells assessed as reduction in cell growth at 100 uM incubated for 72 hrs by MTT assay relative to control; type: functional
# [27] = Toxicity in Swiss mouse assessed as abnormal behavior at 5 to 100 mg/kg, ip observed after 24 hrs; type: organism-based; details: in vivo, dose 5-100 mg/kg; procedure, shortened: as §2
# [28] = tested on: A-431; assay: Antiproliferative activity against human A-431 cells assessed as reduction in cell growth incubated for 72 hrs by MTT assay; type: functional, cell-based; details: A-431, 72 h
# [29] = tested on: Caco-2; assay: Antiproliferative activity against human CaCo-2 cells assessed as reduction in cell growth incubated for 72 hrs by MTT assay; type: functional, cell-based; details: Caco-2, 72 h
# [30] = Cytotoxicity against human MET5A cells assessed as effect on cell morphology at 50 ug/ml measured upto 7 days by laser scanning confocal microscopy; type: cell-based; details: 168 h, time <=7 day, dose 50 µg/ml
# Procedure, shortened: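 MeT-5A mesothelial cells, untreated or treated up to 50 μg/mL, were stained for actin cytoskeleton by immunofluorescence with DAPI-counterstained nuclei. Morphology was examined by laser scanning confocal microscopy on days 1, 3 and 7.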
# [31] = tested on: C6; assay: Antiproliferative activity against rat C6 cells assessed as reduction in cell growth incubated for 72 hrs by MTT assay; type: functional, cell-based; details: C6, 72 h
# [32] = tested on: IGROV-1; assay: Antiproliferative activity against human IGROV-1 cells assessed as reduction in cell growth incubated for 7 days by trypan blue exclusion assay; type: functional, cell-based; details: IGROV-1, 168 h; procedure, shortened: as §1
# [33] = tested on: SNB-75; assay: Antiproliferative activity against human SNB-75 cells assessed as reduction in cell growth at 100 uM incubated for 72 hrs by MTT assay relative to control; type: functional
# [34] = Toxicity in Swiss mouse assessed as death rate at 5 to 100 mg/kg, ip observed after 24 hrs; type: organism-based; details: in vivo, dose 5-100 mg/kg, read-out: Activity; procedure, shortened: as §3
Compound,IC50 [1],inhibition at 100 µM [2],inhibition at 100 µM [3],IC50 [4],IC50 [5],inhibition at 100 µM [8],Activity [10],IC50 [11],inhibition at 100 µM [12],IC50 [15],IC50 [16],IC50 [17],inhibition at 100 µM [18],IC50 [19],inhibition at 100 µM [21],inhibition at 100 µM [22],IC50 [23],IC50 [24],IC50 [25],inhibition at 100 µM [26],also measured
NC(=O)c1n[nH]nc1[C@@H]1O[C@H](CO)[C@@H](O)[C@H]1O,9.59 µM,80%,80%,19 µg/mL,1.9 µM,80%,Non-Toxic,22.2 µM,80%,25.5 µg/mL,22.8 µg/mL,9.38 µM,85%,1.52 µM,60%,85%,24.5 µg/mL,2.14 µM,23 µg/mL,90%,Activity [6]: Non-Toxic; mortality at 168 h [7]: 0%; Activity [9]: Non-Toxic; Activity [13]: Non-Toxic; Activity [14]: Non-Toxic; Activity [20]: Non-Toxic; Activity [27]: Non-Toxic; IC50 [28]: 0.58 µM; IC50 [29]: 8.05 µM; Activity [30]: Non-Toxic; IC50 [31]: 2.15 µM; IC50 [32]: 23.8 µg/mL; inhibition at 100 µM [33]: 70%; mortality at 24 h [34]: 0%
NC(=O)c1ncn([C@@H]2O[C@H](CO)[C@@H](O)[C@H]2O)n1 [RIBAVIRIN],> 100 µM,80%,50%,10 µg/mL,38.3 µM,70%,Non-Toxic,53.7 µM,40%,10 µg/mL,21 µg/mL,18.5 µM,75%,3.5 µM,60%,50%,9 µg/mL,> 100 µM,25 µg/mL,60%,IC50 [28]: 3.18 µM; IC50 [29]: 34.5 µM; IC50 [31]: 13.5 µM; IC50 [32]: 16 µg/mL; inhibition at 100 µM [33]: 70%

# Reference: ChEMBL document CHEMBL4680136, “Synthesis and antitumor activities investigation of a C-nucleoside analogue of ribavirin” (Eur J Med Chem, 2020)
